According to paper PMC4371170 (Learning & Memory, 2015):

Tests used:
[1] = system: other HDACs besides HDAC1, HDAC2, HDAC3, and HDAC10; assay: HDAC inhibitory potency against all 11 HDAC enzymes, remaining enzymes; type: biochemical; conditions: serial dilution starting at 20 μM
[2] = system: global histone H3 acetylation; assay: Immunocytochemistry of global histone H3 acetylation in BLA and dentate gyrus; type: in vivo, mice; conditions: 10 mg/kg IP, 1 h after administration, qualitative
How it was run: (§1)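 Mice received vehicle or test compound at 10 mg/kg IP (n = 2/group). They were perfused 1 h after dosing and brain tissue was processed for immunocytochemistry. Global acetyl-H3 or acetyl-H4 immunofluorescence was imaged with DAPI counterstain in the basolateral amygdala and hippocampal dentate gyrus. Assessment was qualitative, from photomicrographs of colocalization.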

[3] = system: global histone H4 acetylation; assay: Immunocytochemistry of global histone H4 acetylation in BLA and dentate gyrus; type: in vivo, mice; conditions: 10 mg/kg IP, 1 h after administration, qualitative
How it was run: as §1

C57BL/6J mice [4] = type: in vivo; conditions: 10 mg/kg IP after extinction training
How it was run: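 Adult male C57BL/6J mice, 8–12 wk, group-housed 1 wk at 24°C on a 12-h light–dark cycle with food and water ad libitum, tested in the light phase. At 48 h after fear conditioning, three CS trials in a novel Context B (Plexiglas over shock bars, red light, 1% ammonium hydroxide) were averaged to assign groups (n = 12/group) matched for freezing. Extinction training followed 24 h later. Retention tests of 15 CS trials were run 24 and 48 h later, with freezing to the CS scored automatically.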

C57BL/6J mice [5] = assay: Extinction retention tests after drug without extinction training; type: in vivo; conditions: 10 mg/kg IP without extinction training
C57BL/6J mice [6] = assay: Open-field test; type: in vivo; conditions: 10 mg/kg IP
[7] = 10 mg/kg IP, mouse
lysine 8 on H4 = conditions: site regulated by HDAC3; ref Malvaez et al. 2013; cited from earlier work
HAT activity = conditions: ref Nair et al. 2001; cited from earlier work

| inhibition of any other HDACs [1] | brain penetrance compared with RGFP963 [7] | crossing of the blood brain barrier [7] | time of maximum brain concentration post-drug administration [7] [min] | Structure (SMILES) | global acetylation of histone H3 in the BLA ([2]; compared with vehicle) | global acetylation of histone H3 in the dentate gyrus [2] | global H4 acetylation in the BLA [3] | global acetylation of histone H4 in the dentate gyrus [3] | effect on consolidation of cued fear extinction (C57BL/6J mice [4]) | nonspecific effect on extinction retention (C57BL/6J mice [5]) | effect of drug on time spent in the center (C57BL/6J mice [6]; F(2,23) = 0.22, NS) | effect of drug on distance traveled (C57BL/6J mice [6]; F(2,23) = 1.06, NS) | acetylation of lysine 8 on H4 (lysine 8 on H4) | effect on HAT activity (HAT activity) |
| --- | --- | --- | --- | --- | --- | --- | --- | --- | --- | --- | --- | --- | --- | --- |
| did not inhibit | lower brain penetrance | able to cross the blood brain barrier | 15 | Nc1cc(F)ccc1NC(=O)/C=C/c1cnn(C/C=C/c2ccccc2)c1 [RGFP966] | seems to increase | seem to decrease | Neither RGFP966 nor RGFP963 appear to alter | seem to decrease | no effect | does not nonspecifically enhance extinction retention | No significant effect | No significant effect | enhance acetylation |  |
|  |  |  |  | CC(/C=C/C(=O)NO)=C\[C@@H](C)C(=O)c1ccc(N(C)C)cc1 [trichostatin A] |  |  |  |  |  |  |  |  |  | inhibition of HAT activity |
